Measurements from ChEMBL document CHEMBL1142774, “Substituted tetraazaacenaphthylenes as potent CRF1 receptor antagonists for the treatment of depression and anxiety” (Bioorg Med Chem Lett, 2005).

Columns and labels:
[1] = Displacement of [125I]o-CRF from recombinant human CRF receptors expressed in Chinese Hamster Ovary (CHO) cell membranes
[2] = Oral bioavailability in rat at 1 hr (dose 0.5 mg/kg i.v.); assay type: ADME, organism-based; settings: in vivo, 1 mg/kg
Summary of the method: (§1)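 The pharmacokinetic study used Hans–Wistar rats. Each compound was given by the oral route at 1 mg/kg and by the intravenous route at 0.5 mg/kg. Plasma clearance and oral bioavailability were derived from these two administrations.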

[3] = Plasma clearance at 1 hr after a intravenous dose 0.5 mg/kg in rats; assay type: ADME, organism-based; parameters: dose 0.5 mg/kg, route intravenous; settings: rat; summary of the method: as §1
[4] = Brain/Plasma ratio level at 1 hr after a intravenous dose 0.5 mg/kg in rats; assay type: ADME, organism-based; parameters: dose 0.5 mg/kg, route intravenous; settings: rat, read-out: Penetration
Summary of the method: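 Hans–Wistar rats were given a single 0.5 mg/kg intravenous dose. Brain and plasma levels were measured at 1 h post-dose, and the brain/plasma ratio was taken from these levels.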

Row | Structure (SMILES) | Log IC50 [1] | bioavailability [2] | clearance [3] | Kp at 1 h [4]
1 | CCC(CC)N1CC2CCN(c3ccc(Cl)cc3Cl)c3nc(C)nc1c32 (stereo unspecified) | -7.16 | – | – | –
2 | Cc1nc2c3c(n1)N(c1ccc(Cl)cc1Cl)CC3CCN2CC1CC1 (stereo unspecified) | -5.35 | – | – | –
3 | CCCC(CCC)n1cc2c3c(nc(C)nc31)N(c1ccc(C(F)(F)F)cc1C(F)(F)F)CC2 | -7.85 | 33% | 10 mL/min/kg | 1.3
4 | CCC(CC)n1cc2c3c(nc(C)nc31)N(c1ccc(C#N)cc1Cl)CC2 | -7.21 | – | – | –
5 | CCC(CC)n1cc2c3c(nc(C)nc31)N(c1ccc(C(F)(F)F)cc1C(F)(F)F)CC2 | -7.58 | – | – | –
6 | CCCC(CCC)N1CCC2CN(c3ccc(Cl)cc3Cl)c3nc(C)nc1c32 (stereo unspecified) | -7.52 | 31% | 31 mL/min/kg | 1.8
7 | CCCC(CCC)n1cc2c3c(nc(C)nc31)N(c1ccc(C#N)cc1C)CC2 | -7.35 | – | – | –
8 | CCC(CC)N1CCC2CN(c3ccc(Cl)cc3Cl)c3nc(C)nc1c32 (stereo unspecified) | -6.74 | – | – | –
9 | COCC(COC)N1CC2CCN(c3ccc(Cl)cc3Cl)c3nc(C)nc1c32 (stereo unspecified) | -5.9 | – | – | –
10 | CCC(CC)n1cc2c3c(nc(C)nc31)N(c1ccc(C#N)cc1C)CC2 | -7.57 | – | – | –
11 | CCCC(CCC)N1CCC2CN(c3ccc(C(F)(F)F)cc3C(F)(F)F)c3nc(C)nc1c32 (stereo unspecified) | -7.39 | – | – | –
12 | COCC(COC)Nc1nc(C)nc2c(-c3ccc(Cl)cc3Cl)c(C)nn12 | -7.42 | – | – | –
13 | CCCC(CCC)N1CC2CCN(c3ccc(Cl)cc3Cl)c3nc(C)nc1c32 (stereo in doubt; 2ac) | -7.65 | 14% | 32 mL/min/kg | 2
14 | CCCC(CCC)N1CC2CCN(c3ccc(C(F)(F)F)cc3C(F)(F)F)c3nc(C)nc1c32 (stereo in doubt; 2ad) | -7.44 | 36% | 15 mL/min/kg | 1.1
15 | CCCC(CCC)N1CC2CCN(c3ccc(Cl)cc3Cl)c3nc(C)nc1c32 (stereo in doubt; 2ae) | -7.96 | – | – | –
16 | CCCC(CCC)N1CC2CCN(c3ccc(Cl)cc3Cl)c3nc(C)nc1c32 (stereo in doubt; 2af) | -7.89 | – | – | –
17 | CCCC(CCC)N1CC2CCN(c3ccc(C(F)(F)F)cc3C(F)(F)F)c3nc(C)nc1c32 (stereo in doubt; 2ag) | -7.55 | – | – | –
18 | CCCC(CCC)N1CC2CCN(c3ccc(C(F)(F)F)cc3C(F)(F)F)c3nc(C)nc1c32 (stereo in doubt; 2ah) | -7.84 | – | – | –
19 | CCCCN(CC)c1nc(C)nc2c1c(C)cn2-c1c(C)cc(C)cc1C [CP-154526] | -7.76 | – | – | –
